# Source: PubChem
# A selection: hits, their analogues and other compounds. The true share with any hit is near 3.4%.
# UCH37 inh = inhibitors of human deubiquitinating enzyme UCH37 | inhibition, % (no concentration beside the values) | Q9Y5K5 | hit rate 0.33% among 330,000 | purified proteasome/UCH37, Ub-AMC cleavage fluorescence;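 active means mean inhibition over replicate wells above about 20%, limit read from the data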;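 further: 0% = compound-free wells with enzyme and 100% = wells lacking proteasome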
#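 Signal – fluorescence, ex 355 nm, em 460 nm · System – Proteasome-bound UCH37 · Input – 0.15 nM proteasome as dispensed · Timing – 30 min preincubation with enzyme, 25 min cleavage at room temperature · Read-out basis – percent inhibition of cleavage signal versus uninhibited and no-proteasome wells · Medium – Tris-HCl pH 7.4 with ATP-MgCl2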
# Arrestin-AP2 inh = inhibitors of human beta-arrestin and AP2 interaction; hit rate 0.31% among 340,000; FITC-arrestin peptide / GST-AP2 beads, flow cytometry; AP2 beta2 appendage carries R879A mutation; inhibition, % at 10 µM;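 active means inhibition above a set limit, near 3 SD of compounds lacking own fluorescence, cut at about 54% in these data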;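 further: plate controls were DMSO wells for no effect and 5 µM unlabelled arrestin peptide for full effect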
#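 Test system: GST-tagged AP2 beta2-adaptin appendage (R879A) on 4 µm glutathione beads; also added: fluorescein-tagged arrestin peptide at 50 nM final; timing: 12 min plus 1 h, RT; signal: flow cytometry, FL1 (488/535 nm); read-out: percent drop in bead-associated FITC signal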
# A3A deaminase = human APOBEC3A DNA deaminase inhibition; inhibition, % at 20 µM; recombinant A3A, FAM/TAMRA ssDNA deamination fluorescence; hit rate 0.41% among 330,000; P31941; AID 493011;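 active means at least 40% inhibition at 20 µM here, with at most 30% in a related deaminase screen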;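 further: plate controls were A3A with DMSO for no effect and wells lacking A3A enzyme for full effect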
# A3G deaminase = blocks human APOBEC3G single-stranded DNA deamination; recombinant A3G, ssDNA deamination FAM/TAMRA fluorescence; hit rate 0.28% among 330,000; inhibition, % at 20 µM;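 active means inhibition of at least 40% at 20 µM, with no more than 30% in the related APOBEC3A deaminase screen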;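 further: plate controls were DMSO wells with A3G for no effect and wells lacking A3G enzyme for full effect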
# PolyA inhibitor = inhibitors of polyadenylation in S. cerevisiae; S. cerevisiae SKY197-pL101 polyadenylation reporter, beta-gal luminescence; efflux-impaired pdr1/pdr3 knockout yeast; score 100 = 6 SD above DMSO; activity score, % at 12 µM; hit rate 0.02% among 300,000;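 active means lowest replicate activity score at least 50, where 100 means six control SD above control mean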;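 further: yeast exposed to compound for 9 h at 30 °C; higher score means more reporter readthrough which indicates perturbed polyadenylation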
# AHR act = human AHR activation | AHR-responsive luciferase reporter cells, luminescence | AID 2796 | hit rate 2.5% among 320,000 | P35869 | activation, % at 5 µM; in the data active means activation above about 47%;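 further: 0% = vehicle wells and 100% = reference agonist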
# AHR act confirm = human AHR activation, confirmation | shares compounds with AHR act | human cells, AHR-responsive luciferase reporter, luminescence | activation, % at 9 µM | hit rate 87% among 2,300; in the data active means activation above about 49%;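 further: HepG2 hepatoma cells carrying a DRE-driven firefly luciferase reporter; 0% = vehicle wells and 100% = reference agonist wells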
# PXR counter = counter-screen for AHR activators: human PXR activators. AID 434939. activation, % at 11.6 µM. shares compounds with AHR act. hit rate 88% among 2,300. cell-based PXR reporter, luciferase luminescence; in the data active means activation above about 11%;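 further: human hepatoma DPX-2 cells expressing full-length human PXR; 0% = DMSO and 100% = reference agonist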
# * = called active by the depositor; / = no result shown.
SMILES,UCH37 inh,Arrestin-AP2 inh,A3A deaminase,A3G deaminase,PolyA inhibitor,AHR act,AHR act confirm,PXR counter
Cc1ccc(C(=O)Nc2ccc3c(c2)OCO3)cc1S(=O)(=O)N1CCCC1,0,5,-4,-3,0,82*,70*,218*
O=C(Nc1ccccc1)C(=O)Nc1ccccn1,1,-10,-2,-8,7,2,/,/
CCOc1ccc(C=NNS(=O)(=O)c2ccc(C)cc2)cc1OC,4,/,/,/,/,/,/,/
CCN(CC)C(=O)C(=O)NN=Cc1cccs1,-1,/,/,/,/,/,/,/
CC(=O)Nc1cccc(-c2csc(Nc3ccc(C)cn3)n2)c1,4,-8,6,0,0,145*,24,34*
COc1ccc(C)cc1N/C(N)=N/c1nc(C)cc(C)n1,6,16,2,4,7,81*,59*,/
CC(=O)Oc1c(Cl)cc(Cl)cc1/C=C/c1ccc2ccccc2n1,-6,24,-19,-40,-2,24,/,/
Cn1c(C(=O)Nc2ccc3c(c2)OCO3)cc2sccc21,2,7,6,-5,-18,89*,139*,109*
COc1ccc(C=NNC(=O)c2ccc(N(C)S(=O)(=O)c3ccccc3)cc2)cc1OC,-2,/,/,/,/,/,/,/
CCOc1ccc(C=NNC(=O)C2(O)c3ccccc3-c3ccccc32)cc1,2,/,/,/,/,/,/,/
COc1ccc(OC)c(NC2=NC3(CCCC3)N=C(N)N2)c1,5,4,-3,-4,-10,84*,61*,11*
COc1c(F)cccc1C1=CC(=O)C[C@H](c2ccc3c(c2)OCO3)C1,1,10,-2,-2,/,101*,76*,66*
CC(C)CC(=O)NC(=S)Nc1nc(-c2cccc3ccccc23)cs1,6,7,-4,-4,0,80*,53*,29*
COc1cc(OC)c(OC)cc1/C=N/n1c(-c2n[nH]c3c2CCC3)n[nH]c1=S,/,2,-6,39,-9,17,/,/
CCn1cc(C=NNC(=O)c2ccccc2Cl)cn1,-1,/,/,/,/,/,/,/
CCC(C)Sc1nc2c([nH]c3ccccc32)c(=O)n1C (stereo unspecified),3,-3,3,-5,0,87*,88*,52*
COc1ccc(C=NNC(=O)CN(c2ccc(OC)cc2)S(=O)(=O)c2ccccc2)cc1,4,/,/,/,/,/,/,/
O=C(Nc1ccc(OC(F)(F)F)cc1)c1ccc2nccnc2c1,/,-10,-2,-7,13,86*,81*,15*
Cc1nc(-c2ccccc2)nc2n[nH]c(N)c12,4,40,-4,-4,10,112*,138*,9
CCc1cccc(NC(=O)Cc2cn(C)c3ccccc23)c1,-1,11,2,2,4,104*,24,83*
CC(C)CN1C(=O)c2ccc(NC(=O)C3CC3)cc2C1=O,-144,11,0,-6,-12,-2,/,/
O=C(Nc1ccc(Cl)cc1F)c1ccccc1Br,6,3,-3,-4,-9,9,/,/
COc1ccc(C)cc1NC(=O)c1ccc2c(c1)OCO2,3,-5,-4,-6,-12,104*,116*,26*
O=C(Nc1cccc2ccccc12)c1cc2c(cc1Br)OCO2,/,32,0,-4,-21,82*,95*,120*
Cc1ccc2cc3c(NC(=O)CC(C)C)nn(C)c3nc2c1,-45,13,-1,6,7,103*,72*,/
SMILES,UCH37 inh,Arrestin-AP2 inh,A3A deaminase,A3G deaminase,PolyA inhibitor,AHR act,AHR act confirm,PXR counter
Cc1ccc(OCC(=O)NCc2cccs2)c([N+](=O)[O-])n1,3,4,-3,-6,-12,105*,6,12*
Cc1ccc(S(=O)(=O)N2CCN(C(=O)Cc3ccc(S(=O)(=O)N4CCOCC4)s3)CC2)cc1,3,-11,23,-4,-15,0,/,/
Cc1[nH]c2ccccc2c1C(=O)COc1ccccc1,0,7,0,-4,-7,135*,128*,30*
CN1CCN(c2ccc(NC(=O)c3sc4ccccc4c3Cl)cc2)CC1,-31,2,-7,-2,-6,80*,49*,/
COc1ccc(/C=N\NC(=O)c2ccccc2OC)cc1COc1ccccc1C,/,14,0,-4,-15,96*,109*,35*
CCOC(=O)NN=C/C=C/c1ccccc1,2,/,/,/,/,/,/,/
CCn1c2ccccc2c2cc(Nc3cc(C)nc4ncnn34)ccc21,7,1,6,1,-1,132*,89*,90*
CC1Oc2ccccc2C=C1C=NNC(=O)c1ccccc1 (stereo unspecified),-14,/,/,/,/,/,/,/
CCOCC(=O)Nc1cccc(-c2nc3cccnc3s2)c1C,-1,-8,2,8,0,88*,107*,/
CCn1c(SCC(=O)NCCc2ccccc2)nc2c([nH]c3ccccc32)c1=O,4,4,-2,-8,4,109*,86*,168*
O=C(NN=Cc1cccs1)C1CC(=O)N(c2ccccc2)C1 (stereo unspecified),3,/,/,/,/,/,/,/
COc1ccccc1C(=O)Nc1ccc(-c2nnn(CC(=O)NCc3ccco3)n2)cc1,-31,7,6,-3,1,130*,135*,29*
C=C(C)Cn1c(CCn2c3ccccc3c3ccccc32)n[nH]c1=S,2,-3,-3,-7,2,11,/,/
C=CCNc1nc2ccccc2c(=O)[nH]1,-45,30,-3,-7,12,94*,8,9
O=[N+]([O-])c1cccc(C=NN2CCN(Cc3ccccc3Cl)CC2)c1,3,/,/,/,/,/,/,/
Cc1cc(C(C)(C)C)ccc1OCCCCN1CCCC1,3,-3,-9,-8,-14,1,/,/
O=C(COc1ccc(C=NNS(=O)(=O)c2ccccc2)cc1)NCc1ccccc1,-3,/,/,/,/,/,/,/
COc1ccc(C=NNC(=O)c2ccncc2)c(C(=O)O)c1OC,9,/,/,/,/,/,/,/
Cn1cc(/C=C2\SC(=S)N(N3CCOCC3)C2=O)c2ccccc21,2,12,4,-3,3,107*,6,6
CCOC(=O)NN=C/C=C/c1ccccc1[N+](=O)[O-],4,/,/,/,/,/,/,/
c1cc(-c2cc3cc4c(cc3cn2)OCO4)cs1,-2,0,0,-7,/,118*,114*,25*
COc1cc2c(cc1NC(=O)COC(=O)CNC(=O)c1ccccc1)oc1ccccc12,-11,-2,7,4,-8,46,/,/
CC(=NNc1ccccc1[N+](=O)[O-])c1ccccc1O,-1,/,/,/,/,/,/,/
Fc1ccccc1-c1nc(-c2ccc(Br)o2)no1,4,-1,0,2,-5,102*,143*,31*
Cc1nn(-c2ccccc2)c(C)c1C=NNC(=O)CSc1nnc(SCc2ccccc2Cl)s1,6,/,/,/,/,/,/,/
Cc1ccc2c(c1)/C(=C/c1ccc(F)cc1)C(=O)N2,1,2,3,1,-18,10,/,/
CCN(CC)S(=O)(=O)c1cccc(C(=O)Nc2ccc3c(c2)OCO3)c1,4,1,-3,-7,-7,165*,103*,134*
